We go through five compounds from ChEMBL document CHEMBL5661968, “Antitumor activity of ZSTK474, a new phosphatidylinositol 3-kinase inhibitor” (J Natl Cancer Inst, 2006).

Broadly, the T/C is the ratio of treated to control. Broadly, the GI50 is the concentration that inhibits growth by half. A high value points to lower sensitivity of the cells. A word on the IC50: it is the midpoint of a concentration-inhibition curve.

Assay [1] relates to B16-F10. Description: Antitumor activity against mouse B16-F10 cells implanted in BDF1 mouse assessed as tumor size relative to control (T/C) at 12 mg/kg, iv administered on day 0 measured after 14 days. To be noted: 336 h.
The subject of assay [2] is B16-F10. Description: Antitumor activity against mouse B16-F10 cells implanted in BDF1 mouse assessed as tumor growth inhibition at 50 mg/kg, po administered on day 0,3 and 7 measured after 14 days. The note with it: B16-F10, 336 h, time 14 day, read-out: TGI. In kind it is functional. The procedure, abridged: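 Male BDF1 mice given 5 × 10^5 B16F10 melanoma cells subcutaneously; dosing began 7 days after inoculation (day 0) in random groups of seven. Tumours were measured by calipers, with TV = (L × W²)/2 and RTV = TVn/TV0. T/C% on day 14 = 100 × mean RTV treated / mean RTV control. Body weight was also recorded.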

Assay [3] relates to B16-F10. Briefly: Antitumor activity against mouse B16-F10 cells implanted in BDF1 mouse assessed as tumor size relative to control (T/C) at 100 mg/kg, iv administered on day 0,3 and 7 measured after 14 days. To be noted: 336 h.
In assay [4] the test system is SK-OV-3. Briefly: Growth inhibition of human SK-OV-3 cells measured after 48 hrs by sulforhodamine B assay. Type of assay: functional. The procedure, abridged: (§1)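 JFCR39 panel lines were grown in RPMI 1640 with 5% FBS, penicillin and streptomycin at 37 °C in 5% CO2. After 48 h of drug exposure, total cellular protein was measured by sulforhodamine B staining. GI50 was calculated by a previously described method.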

Assay [5] relates to MKN-74. Description: Growth inhibition of human MKN74 cells measured after 48 hrs by sulforhodamine B assay. Type of assay: functional. The procedure, abridged: as §1
The test system of assay [6] is NCI-H522. Description: Growth inhibition of human NCI-H522 cells measured after 48 hrs by sulforhodamine B assay. Type of assay: functional. In a few lines: as §1
A general note: Sulforhodamine B stains cellular protein and so reports cell mass.

For assay [7], the system named is SF-539. Briefly: Growth inhibition of human SF-539 cells measured after 48 hrs by sulforhodamine B assay. Type of assay: functional. The procedure, abridged: as §1
The test system of assay [8] is HCC 2998. Description: Growth inhibition of human HCC 2998 cells measured after 48 hrs by sulforhodamine B assay. In kind it is functional. The procedure, abridged:
as §1

Assay [9] concerns MKN-45. Description: Growth inhibition of human MKN-45 cells measured after 48 hrs by sulforhodamine B assay. In kind it is functional. The procedure, abridged: as §1
Assay [10] has as its system St-4. Briefly: Growth inhibition of human St-4 cells measured after 48 hrs by sulforhodamine B assay. In kind it is functional. The procedure, abridged:
as §1

In assay [11] the test system is ACHN. Description: Growth inhibition of human ACHN cells measured after 48 hrs by sulforhodamine B assay. In kind it is functional. In a few lines:
as §1

A short description of assay [12]: Inhibition of PI3K in human A549 cell lysate preincubated with compound for 5 mins followed by [gamma-32p]-ATP addition measured after 20 mins by immunoprecipitation based liquid scintillation spectroscopic analysis. In kind it is subcellular. The procedure, abridged: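 PI3K immunoprecipitated with anti-p85 polyclonal antibody and protein G–agarose from A549 lysate (2–4 mg/mL protein), washed, suspended in buffer C (100 mM NaCl, 20 mM Tris pH 7.5) with 200 μg/mL phosphatidylinositol; compound preincubated 5 min at 25 °C; reaction started with [γ-32P]ATP (20 μM final) and 20 mM MgCl2, run 20 min at 25 °C; PI3P separated by TLC, counted by scintillation; activity as % of no-compound cpm.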

Assay [13] deals with NCI-H23. Description: Growth inhibition of human NCI-H23 cells measured after 48 hrs by sulforhodamine B assay. In kind it is functional. The procedure, abridged:
as §1

The test system of assay [14] is KM12. Briefly: Growth inhibition of human KM12 cells measured after 48 hrs by sulforhodamine B assay. In kind it is functional. In a few lines:
as §1

The subject of assay [15] is SNB-75. Briefly: Growth inhibition of human SNB-75 cells measured after 48 hrs by sulforhodamine B assay. Type of assay: functional. In a few lines: as §1
For assay [16], the system named is OVCAR-8. Briefly: Growth inhibition of human OVCAR-8 cells measured after 48 hrs by sulforhodamine B assay. Type of assay: functional. In a few lines:
as §1

Assay [17] is described as follows: Growth inhibition of human HBC4 cells measured after 48 hrs by sulforhodamine B assay. In kind it is functional. In a few lines: as §1
Assay [18] has as its system HCT-116. Briefly: Growth inhibition of human HCT-116 cells measured after 48 hrs by sulforhodamine B assay. Type of assay: functional. In a few lines:
as §1

Assay [19] deals with NCI-H460. Briefly: Growth inhibition of human NCI-H460 cells measured after 48 hrs by sulforhodamine B assay. In kind it is functional. In a few lines: as §1
In assay [20] the test system is DU-145. Briefly: Growth inhibition of human DU-145 cells measured after 48 hrs by sulforhodamine B assay. Type of assay: functional. In a few lines:
as §1

In assay [21] the test system is HCT-15. Description: Growth inhibition of human HCT-15 cells measured after 48 hrs by sulforhodamine B assay. In kind it is functional. In a few lines:
as §1

Assay [22] relates to MKN-7. Briefly: Growth inhibition of human MKN-7 cells measured after 48 hrs by sulforhodamine B assay. In kind it is functional. The procedure, abridged: as §1
Assay [23] in a line: Growth inhibition of human HBC5 cells measured after 48 hrs by sulforhodamine B assay. Type of assay: functional. In a few lines:
as §1

Assay [24] has as its system DMS-273. Description: Growth inhibition of human DMS-273 cells measured after 48 hrs by sulforhodamine B assay. Type of assay: functional. The procedure, abridged:
as §1

In assay [25] the test system is RXF 631. Description: Growth inhibition of human RXF 631 cells measured after 48 hrs by sulforhodamine B assay. In kind it is functional. In a few lines: as §1
In assay [26] the test system is OVCAR-4. Description: Growth inhibition of human OVCAR-4 cells measured after 48 hrs by sulforhodamine B assay. In kind it is functional. The procedure, abridged:
as §1

Assay [27] relates to OVCAR-3. Description: Growth inhibition of human OVCAR-3 cells measured after 48 hrs by sulforhodamine B assay. In kind it is functional. In a few lines:
as §1

In assay [28] the test system is PC-3. Briefly: Growth inhibition of human PC-3 cells measured after 48 hrs by sulforhodamine B assay. Type of assay: functional. The procedure, abridged: as §1
For assay [29], the system named is DMS-114. Description: Growth inhibition of human DMS-114 cells measured after 48 hrs by sulforhodamine B assay. Type of assay: functional. In a few lines:
as §1

Assay [30] deals with MKN-1. Briefly: Growth inhibition of human MKN-1 cells measured after 48 hrs by sulforhodamine B assay. Type of assay: functional. The procedure, abridged: as §1
A short description of assay [31]: Growth inhibition of human BSY1 cells measured after 48 hrs by sulforhodamine B assay. Type of assay: functional. To be noted: BSY-1. The procedure, abridged: as §1
Assay [32] has as its system SF-295. Briefly: Growth inhibition of human SF-295 cells measured after 48 hrs by sulforhodamine B assay. In kind it is functional. In a few lines:
as §1

Assay [33] deals with LOX IMVI. Briefly: Growth inhibition of human LOX IMVI cells measured after 48 hrs by sulforhodamine B assay. In kind it is functional. The procedure, abridged:
as §1

In assay [34] the test system is NCI-H226. Description: Growth inhibition of human NCI-H226 cells measured after 48 hrs by sulforhodamine B assay. Type of assay: functional. In a few lines:
as §1

For assay [35], the system named is U-251. Briefly: Growth inhibition of human U-251 cells measured after 48 hrs by sulforhodamine B assay. Type of assay: functional. In a few lines:
as §1

In assay [36] the test system is HT-29. Description: Growth inhibition of human HT-29 cells measured after 48 hrs by sulforhodamine B assay. In kind it is functional. In a few lines: as §1
Assay [37] relates to SF-268. Briefly: Growth inhibition of human SF-268 cells measured after 48 hrs by sulforhodamine B assay. In kind it is functional. The procedure, abridged: as §1
In assay [38] the test system is OVCAR-5. Briefly: Growth inhibition of human OVCAR-5 cells measured after 48 hrs by sulforhodamine B assay. Type of assay: functional. In a few lines:
as §1

Assay [39] relates to MKN-28. Briefly: Growth inhibition of human MKN-28 cells measured after 48 hrs by sulforhodamine B assay. In kind it is functional. In a few lines: as §1
Assay [40] relates to A549. Briefly: Growth inhibition of human A549 cells measured after 48 hrs by sulforhodamine B assay. In kind it is functional. The procedure, abridged:
as §1

Assay [41] deals with MDA-MB-231. Description: Growth inhibition of human MDA-MB-231 cells measured after 48 hrs by sulforhodamine B assay. Type of assay: functional. In a few lines: as §1
Assay [42] concerns SNB-78. Briefly: Growth inhibition of human SNB-78 cells measured after 48 hrs by sulforhodamine B assay. Type of assay: functional. In a few lines: as §1
A short description of assay [43]: Residual PI3K activity in human A549 cell lysate at 1 uM preincubated with compound for 5 mins followed by [gamma-32p]-ATP addition measured after 20 mins by immunoprecipitation based liquid scintillation spectroscopic analysis relative to control. To be noted: A549, 25 min.
Assay [44] deals with A549. Description: Irreversible inhibition of PI3K in human A549 cell lysate at 1 uM preincubated with compound for 5 mins followed by [gamma-32p]-ATP addition measured after 20 mins by immunoprecipitation based liquid scintillation spectroscopic analysis. Type of assay: subcellular. To be noted: time 25.0 min. The procedure, abridged:
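Class Ia PI3K was immunoprecipitated with anti-p85 antibody from A549 lysate and preincubated 5 min with compound at 1 μM. The mix was split: one aliquot washed four times (100 mM NaCl, 20 mM Tris pH 7.5), the other unwashed. Each aliquot was assayed with phosphatidylinositol 200 μg/mL, [γ-32P]ATP 20 μM final and MgCl2 20 mM final, 25 °C for 20 min. PI3P was separated by TLC, scraped and counted by scintillation, expressed as % of no-compound cpm.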

Activity calls are given as the source filed them. The rule behind the calls is not given here.

Regarding `COc1cccc2c1C(=O)c1c(O)c3c(c(O)c1C2=O)C[C@@](O)(C(=O)CO)C[C@@H]3O[C@H]1C[C@H](N)[C@H](O)[C@H](C)O1` [DOXORUBICIN], the T/C at 12 mg/kg in [1] amounted to 24%.

As to `O=c1[nH]cc(F)c(=O)[nH]1` [FLUOROURACIL], the inhibition in vivo at 50 mg/kg in [2] is 68.3%.

For the compound `CCc1c2c(nc3ccc(OC(=O)N4CCC(N5CCCCC5)CC4)cc13)-c1cc3c(c(=O)n1C2)COC(=O)[C@]3(O)CC` [IRINOTECAN], the T/C at 100 mg/kg in assay [3] was determined as 96%.

`O=c1cc(N2CCOCC2)oc2c(-c3ccccc3)cccc12` [LY-294002]: the GI50 in assay [4] was 14.1 µM; in assay [5], 18.2 µM; in assay [6], 3.24 µM; in assay [7], 3.09 µM; in [8], 10.5 µM; in [9], 7.08 µM. Besides, the GI50 in assay [10] is 20.9 µM; in assay [11], 10 µM; in assay [13] it was 16.6 µM; in assay [14] it was 15.5 µM; in assay [15], 2.57 µM; in assay [16] it was 10 µM. Further, the GI50 is 8.71 µM in assay [17]; 15.1 µM in [18]; 17 µM in assay [19]; 10 µM in assay [20]; 9.77 µM in assay [21]; 24 µM in [22]. Moreover, the GI50 was 3.98 µM in [23]; 6.03 µM in [24]; 5.5 µM in [25]; 4.27 µM in [26]; 5.75 µM in [27]; 1.78 µM in [28]. Moreover, the GI50 in assay [29] is 2.95 µM; in [30], 10.5 µM; in assay [31], 5.01 µM; in assay [32] it was 3.24 µM; in assay [33], 6.17 µM; in assay [34] it was 4.37 µM. In addition, the GI50 in assay [35] is 15.5 µM; in assay [36], 15.1 µM; in assay [37] it was 6.61 µM; in assay [38] it was 8.13 µM; in [39], 24.5 µM; in assay [40], 6.03 µM. Besides, the results for the GI50 in [41] and in [42] were 5.37 µM and 2.57 µM, respectively. Besides, in [12], the IC50 came out at 0.79 µM. Besides, the level, % of control at 1 µM in [43] was 44.6%.

Consider `COC[C@H]1OC(=O)c2coc3c2[C@@]1(C)C1=C(C3=O)[C@@H]2CCC(=O)[C@@]2(C)C[C@H]1OC(C)=O` [WORTMANNIN], for which the inhibition entry in assay [44] is “Active”. For the same compound, in [12], the IC50 stood at 0.011 µM.
